# Test results from paper PMC3090679 (Biochemistry, 2011).
# Positions count from the first letter of the chain named. “Also recorded” adds a separate entry of the source. Like-named read-outs stand apart in the source and are kept apart here.
# What was measured:
# [1] = molecular target: T1, RGS8Cys− (Homo sapiens, UniProt P57771, C142S/C89S); assay: ESI-LC/MS protein adduct analysis, RGS8Cys−; settings: RGS8Cys− mutant
# T1 sequence (P57771 74-189 isoform P57771-2 C107S/C160S): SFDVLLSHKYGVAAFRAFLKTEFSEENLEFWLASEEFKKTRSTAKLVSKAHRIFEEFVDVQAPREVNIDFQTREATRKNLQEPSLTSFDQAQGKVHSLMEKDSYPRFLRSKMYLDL
# [2] = molecular target: T2, RGS4 (Homo sapiens, UniProt P49798); assay: ThermoFluor thermal stability, RGS4; format: binding
# T2 sequence (P49798 52-205 limits assumed): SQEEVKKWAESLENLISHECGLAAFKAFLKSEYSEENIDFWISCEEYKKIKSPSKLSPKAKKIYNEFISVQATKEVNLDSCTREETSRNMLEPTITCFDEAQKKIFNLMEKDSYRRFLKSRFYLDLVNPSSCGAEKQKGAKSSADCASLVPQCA
# [3] = molecular target: T3, RGS7 (Homo sapiens, UniProt P49802); assay: FCPIA, RGS7/Gαo binding
# T3 sequence (P49802 333-448 limits assumed): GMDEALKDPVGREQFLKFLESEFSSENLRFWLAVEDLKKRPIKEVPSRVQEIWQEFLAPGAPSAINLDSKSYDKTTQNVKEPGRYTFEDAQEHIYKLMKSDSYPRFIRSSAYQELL
# In short: (§1)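 Constructs were RGS19 ΔC11 as an MBP/10×His fusion and the RGS7 homology domain as a GST fusion. Each was chemically biotinylated, immobilised on avidin microspheres and pretreated with test compound or vehicle for 15 min at room temperature. Beads were then mixed with AlexaFluor-532-Gαo plus GDP/AlF and binding was read by flow cytometry. IC50 is the mean±SEM of at least three independent experiments.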
# [4] = molecular target: T4, RGS8 (Homo sapiens, UniProt P57771); assay: FCPIA, RGS8/Gαo binding
# T4 sequence (P57771 56-171 limits assumed): T1 sequence (P57771 74-189 isoform P57771-2 C107S/C160S) with S34C, S87C
# [5] = molecular target: T5, RGS8cys− (C160S/C107S) (Homo sapiens, UniProt P57771, C142S/C89S); assay: FCPIA, RGS8cys−/Gαo binding
# T5 sequence (P57771 56-171 C89S/C142S): T1 sequence (P57771 74-189 isoform P57771-2 C107S/C160S)
# In short: (§2)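 RGS8 homology domain (N-terminal 6×His, pQE-80) with Cys→Ser site-directed mutations was chemically biotinylated on amines and loaded on avidin microspheres. Beads were treated with test compound or vehicle for 15 min at room temperature, then mixed with AlexaFluor-532-labelled Gαo plus GDP and aluminium fluoride. Binding was read by Luminex flow cytometry. Values are mean±SEM of three independent experiments.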
# [6] = molecular target: T6, RGS4-stimulated GTP hydrolysis by Gαo (Homo sapiens, UniProt P49798); assay: Single turnover GTPase assay, RGS4 GAP activity; format: biochemical
# T6 sequence (P49798 52-205 limits assumed): T2 sequence (P49798 52-205 limits assumed)
# In short: (§3)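 Single-turnover measurement of Gαo GTP hydrolysis, with or without RGS4 or RGS8, in the presence of test compound, following a previously published method. The RGS8 homology domain was an N-terminal 6×His construct from pQE-80 carrying native Cys107 and Cys160. All proteins were purified to >90% homogeneity, and Gαo activity was confirmed by [35S]GTPγS binding. Output is the GTP hydrolysis rate constant k (sec−1).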
# [7] = molecular target: T7, Gαo (Homo sapiens, UniProt P09471); assay: ThermoFluor thermal stability, Gαo; format: binding
# [8] = molecular target: T4, RGS8; assay: ThermoFluor thermal stability, RGS8; format: binding
# [9] = molecular target: T8, 160C RGS8 (Homo sapiens, UniProt P57771, C89S); assay: Gel filtration after compound treatment, 160C RGS8
# T8 sequence (P57771 56-171 C89S): T1 sequence (P57771 74-189 isoform P57771-2 C107S/C160S) with S87C
# [10] = molecular target: T7, Gαo; assay: Single turnover GTPase assay, intrinsic Gαo rate; format: biochemical; settings: 100 μM
# In short: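 N-terminally 6×His-tagged Gαo was purified to >90% homogeneity. Single-turnover hydrolysis of isotopically diluted γ[32P]GTP was measured. Results are expressed as the rate constant k (sec−1) of GTP hydrolysis.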
# [11] = molecular target: T9, RGS4 wild Type (Homo sapiens, UniProt P49798); assay: FCPIA, RGS4/Gαo binding
# T9 sequence (P49798 52-205 limits assumed): T2 sequence (P49798 52-205 limits assumed)
# [12] = molecular target: T10, WT RGS8 (Homo sapiens, UniProt P57771); assay: Gel filtration then FCPIA competition, WT RGS8; format: binding
# T10 sequence (P57771 56-171 limits assumed): T1 sequence (P57771 74-189 isoform P57771-2 C107S/C160S) with S34C, S87C
# [13] = molecular target: T11, RGS16 (Homo sapiens, UniProt O15492); assay: FCPIA, RGS16/Gαo binding
# T11 sequence (O15492 1-202): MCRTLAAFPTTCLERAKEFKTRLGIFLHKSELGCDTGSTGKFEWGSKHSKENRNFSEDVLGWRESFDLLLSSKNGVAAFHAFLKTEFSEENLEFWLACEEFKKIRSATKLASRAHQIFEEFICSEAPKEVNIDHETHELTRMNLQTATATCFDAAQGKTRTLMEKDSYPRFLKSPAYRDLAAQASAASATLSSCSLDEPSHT
# [14] = molecular target: T12, 160C RGS8 (C107S) (Homo sapiens, UniProt P57771, C89S); assay: FCPIA, 160C RGS8/Gαo binding
# T12 sequence (P57771 56-171 C89S): T1 sequence (P57771 74-189 isoform P57771-2 C107S/C160S) with S87C
# In short: as §2
# [15] = molecular target: T13, 107C RGS8 (C160S) (Homo sapiens, UniProt P57771, C142S); assay: FCPIA, 107C RGS8/Gαo binding
# T13 sequence (P57771 74-189 isoform P57771-2 C160S): T1 sequence (P57771 74-189 isoform P57771-2 C107S/C160S) with S34C
# In short: as §2
# [16] = tested on: Gαo-dependent membrane translocation of GFP-RGS4 in HEK293T cells; assay: RGS4 membrane translocation in living cells; format: cell-based, human; settings: 100 μM
# [17] = molecular target: T10, WT RGS8; assay: ESI-LC/MS protein adduct analysis, WT RGS8; settings: WT RGS8 2 μM
# [18] = molecular target: T14, papain (Carica papaya, UniProt P00784); assay: Papain activity assay; format: biochemical
# T14 sequence (P00784 134-345): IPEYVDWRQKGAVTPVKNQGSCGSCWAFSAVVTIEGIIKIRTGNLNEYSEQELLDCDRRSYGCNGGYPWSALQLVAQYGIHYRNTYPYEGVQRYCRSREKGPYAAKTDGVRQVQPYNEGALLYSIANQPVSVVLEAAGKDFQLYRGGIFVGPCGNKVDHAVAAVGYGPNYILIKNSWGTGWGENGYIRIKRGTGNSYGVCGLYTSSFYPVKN
# In short: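 FITC-casein was added to 250 nM final. Fluorescence (ex 485/em 520 nm) was read at intervals in the dark, and concentration dependence was taken at 5 min. Values are mean±SEM of three independent experiments.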
# [19] = molecular target: T15, RGS8-stimulated GTP hydrolysis by Gαo (Homo sapiens, UniProt P57771); assay: Single turnover GTPase assay, RGS8 GAP activity; format: biochemical
# T15 sequence (P57771 56-171 limits assumed): T1 sequence (P57771 74-189 isoform P57771-2 C107S/C160S) with S34C, S87C
# In short: as §3
# [20] = molecular target: T16, RGS19 (Homo sapiens, UniProt P49795); assay: FCPIA, RGS19/Gαo binding
# T16 sequence (P49795 1-206 limits assumed): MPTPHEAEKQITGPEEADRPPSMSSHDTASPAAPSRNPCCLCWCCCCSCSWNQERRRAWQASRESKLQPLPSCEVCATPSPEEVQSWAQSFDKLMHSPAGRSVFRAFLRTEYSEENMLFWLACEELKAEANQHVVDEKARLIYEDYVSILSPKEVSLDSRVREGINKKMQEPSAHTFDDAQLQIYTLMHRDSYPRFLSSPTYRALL
# In short: as §1
# [21] = molecular target: T17, 107C RGS8 (Homo sapiens, UniProt P57771, C142S); assay: Gel filtration then FCPIA competition, 107C RGS8; format: binding; settings: 107C RGS8 after gel filtration
# T17 sequence (P57771 74-189 isoform P57771-2 C160S): T1 sequence (P57771 74-189 isoform P57771-2 C107S/C160S) with S34C
# [22] = molecular target: Gαo (UniProt P59215); assay: flow cytometry protein interaction assay
# [23] = read-out: irreversible inhibition of Gα binding after extensive washing
# [24] = read-out: total amount of inhibition (without a wash step)
# [25] = 100 μM, FITC-casein proteolysis
# [26] = concentration dependence or concentration not stated
# T7 sequence (P09471 whole entry): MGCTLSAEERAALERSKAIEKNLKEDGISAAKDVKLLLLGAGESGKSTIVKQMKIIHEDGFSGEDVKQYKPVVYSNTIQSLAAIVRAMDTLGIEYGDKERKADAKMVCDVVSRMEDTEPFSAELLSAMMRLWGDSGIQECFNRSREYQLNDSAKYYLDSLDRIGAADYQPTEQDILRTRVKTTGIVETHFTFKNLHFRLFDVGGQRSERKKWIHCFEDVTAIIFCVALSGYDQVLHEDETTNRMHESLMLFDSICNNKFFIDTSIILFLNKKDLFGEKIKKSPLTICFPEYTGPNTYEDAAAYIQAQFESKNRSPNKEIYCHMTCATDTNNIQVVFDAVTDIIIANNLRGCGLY
# Gαo (UniProt P59215), sequence (P59215 whole entry): as the sequence (P09471 whole entry) above, with I93V, A104S, T292P, P294S, A306T counted along it
compound,measurement,setting,value
"Cc1ccc(-n2sc(=O)n(Cc3ccc(F)cc3)c2=O)cc1 [CCG-50014, 4-(4-fluorobenzyl)-2-p-tolyl-1,2,4-thiadiazolidine-3,5-dione]",adduct formation by LC-MS,[1],No adducts are observed
same,effect on thermal stability of RGS4,[2],concentration-dependently destabilized
same,IC50,[3],> 200 µM
same,inhibition of RGS7/Gαo binding (in words),[3]; FCPIA,did not have activity
same,inhibition of RGS8/Gαo binding (in words),[4]; FCPIA,fully inhibits
same,Hill Slope,"[4]; FCPIA, RGS8",−0.99
same,Hill Coefficient,"[4]; FCPIA, wildtype RGS8, Fig. 5",−0.79
same,IC50,"[4]; IC50 (μM), FCPIA, wildtype RGS8, Fig. 5, three experiments",6.1 µM
same,reversibility of inhibition after washing with DTT,"[4]; RGS8 beads, 100 μM for 15 minutes, wash with 1 mM DTT",partially reversed
same,reversibility of inhibition after washing,"[4]; RGS8 beads, 100 μM for 15 minutes, wash without DTT",irreversible inhibitor
same,inhibition at 20 µM,"[4]; read-out: total amount of inhibition (without a wash step), WT RGS8, 20 μM",64 ± 2%
same,IC50,[5],> 100 µM
same,effect on GTPase accelerating (GAP) activity of RGS4 on Gαo,[6],concentration-dependently inhibits the GAP activity; also recorded: inhibited the GTPase accelerating activity
same,effect on thermal stability of Gαo,[7],no effect
same,effect on thermal stability of RGS8,[8],thermally destabilizes
same,effect on thermal stability of RGS8,[8]; listed as CCGA-50014,concentration-dependently destabilized
same,state of the protein after compound treatment,[9],formed aggregates; also recorded: completely (and visually) aggregates
same,effect on intrinsic rate of GTP hydrolysis by Gαo,[10],did not alter
same,selectivity for RGS4 over RGS8 and RGS16,[11]; FCPIA IC50 values,> 100 fold
same,inhibitory activity against the RGS4-Gαo protein-protein interaction at pH 6.5,[11]; FCPIA at pH 6.5 (control for papain assay),retains full inhibitory activity
same,Hill Slope,"[11]; FCPIA, RGS4 wild type",−1.53
same,reversibility of inhibition after washing with DTT,"[11]; RGS4 beads, 100 μM for 15 minutes, wash with 1 mM DTT",partially reversed
same,reversibility of inhibition after washing,"[11]; RGS4 beads, 100 μM for 15 minutes, wash without DTT",irreversible inhibitor
same,residual inhibition after gel filtration,[12],> 90%
same,inhibition of RGS16/Gαo binding (in words),[13],fully inhibits
same,Hill Slope,[13]; RGS16,−1.33
same,IC50,[14],0.71 µM
same,reversibility of inhibition after washing,"[14]; 160C RGS8, 20 μM",completely irreversible
same,Hill Coefficient,"[14]; FCPIA, 160C RGS8, Fig. 5",−0.36
same,inhibition at 20 µM,[14]; [23],~50%
same,inhibition at 20 µM,[14]; [24],56 ± 1%
same,IC50,[15],46.5 µM
same,reversibility of inhibition after washing,"[15]; 107C RGS8, 20 μM",partially reversed
same,Hill Coefficient,"[15]; FCPIA, 107C RGS8, Fig. 5",−0.54
same,inhibition at 20 µM,[15]; [23],~20%
same,inhibition at 20 µM,[15]; [24],45 ± 2%
same,effect on Gαo-dependent membrane localization of GFP-RGS4,[16],reversed the membrane localization; also recorded: significant decrease
same,adduct formation by LC-MS,[17],covalent adduct
same,effect on papain activity,[18]; [25],no effect
same,effect on GTPase accelerating (GAP) activity of RGS8 on Gαo,[19],concentration-dependently inhibits the GAP activity; also recorded: inhibited the GTPase accelerating activity
same,inhibition of RGS19/Gαo binding (in words),[20],fully inhibits
same,Hill Slope,[20]; RGS19,−0.61
same,"competition for Gαo binding, treated versus vehicle-treated protein",[21],no discernable difference
"CCN1C(=O)C=CC1=O [NEM, N-ethyl maleimide, reference compound]",inhibition of RGS8/Gαo binding (in words),[4]; FCPIA,no effect
same,effect on papain activity,[18]; [26],no effect
NC(=O)CI [iodoacetamide],effect on papain activity,[18]; [25],markedly inhibits
same,effect on papain activity,[18]; [26],concentration-dependently inhibited
same,effect on papain activity,"[18]; concentration dependence or concentration not stated, listed as IA",inhibited the proteolytic activity of papain in a concentration-dependent manner
"WT RGS8 treated with CCG-50014 (with its covalently attached CCG-50014), recovered from gel filtration (domain or fragment)",fold less potent at competing for Gα binding than vehicle-treated RGS8,[22],14 fold
